Laboratory results reported in ChEMBL document CHEMBL4354828, “Discovery of Taniborbactam (VNRX-5133): A Broad-Spectrum Serine- and Metallo-β-lactamase Inhibitor for Carbapenem-Resistant Bacterial Infections” (J Med Chem, 2020).
Converted amounts (≈) assume the structure as drawn.

Columns and labels:
Escherichia coli [1] = test: Inhibition of NDM in Escherichia coli CDC-0452 assessed as meropenem antibacterial activity at 4 ug/ml after 16 to 20 hrs by CLSI-based microbroth dilution method (reference value: […] ug/ml)
Enterobacter cloacae = test: Inhibition of VIM-1/VIM-2/VIM-4/NDM-1 in Enterobacter cloacae assessed as cefepime antibacterial activity at 4 ug/ml after 16 to 20 hrs by CLSI-based microbroth dilution method
Outline: (§1)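 Panel of 14 clinical isolates expressing class B VIM- or NDM-type MBLs: E. coli (4), E. cloacae (2), K. pneumoniae (4), P. aeruginosa (1), A. baumannii (3).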

[2] = Clearance in mouse at […], iv after 1 to 6 hrs by LC-MS/MS analysis; format: ADME, organism-based; conditions: in vivo
Escherichia coli [3] = test: Inhibition of NDM-1/CMY-6/OXA-1 in Escherichia coli CDC-0055 assessed as meropenem antibacterial activity at 4 ug/ml after 16 to 20 hrs by CLSI-based microbroth dilution method (reference value: […] ug/ml)
Pseudomonas aeruginosa [4] = test: Inhibition of KPC-2/PDC-42 in Pseudomonas aeruginosa CDC-0356 assessed as piperacillin antibacterial activity at 16 ug/ml after 16 to 20 hrs by CLSI-based microbroth dilution method (Rvb > […] ug/ml)
Escherichia coli [5] = test: Inhibition of NDM-1/CMY-6/OXA-1 in Escherichia coli CDC-0055 assessed as cefepime antibacterial activity at 8 ug/ml after 16 to 20 hrs by CLSI-based microbroth dilution method
Outline: (§2)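 MDR β-lactamase-producing Gram-negative clinical isolates. […] MIC was reported as the inhibitor concentration that restores the partner's antibacterial activity.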

Pseudomonas aeruginosa [6] = test: Inhibition of VIM in Pseudomonas aeruginosa CDC-0457 assessed as cefepime antibacterial activity at 8 ug/ml after 16 to 20 hrs by CLSI-based microbroth dilution method
Pseudomonas aeruginosa [7] = test: Inhibition of VIM-1/VIM-2/VIM-4/NDM-1 in Pseudomonas aeruginosa assessed as cefepime antibacterial activity at 4 ug/ml after 16 to 20 hrs by CLSI-based microbroth dilution method; outline: as §1
[8] = Inhibition of bacterial AmpC using nitrocefin as substrate preincubated for 15 mins followed by susbtrate addition and measured after 10 mins by spectrophotometric method; set-up: species or system Bacteria
[9] = Inhibition of bacterial CMY-2 using nitrocefin as substrate preincubated for 15 mins followed by susbtrate addition and measured after 10 mins by spectrophotometric method; set-up: species or system Bacteria
Escherichia coli [10] = test: Inhibition of NDM-1/CMY-6/OXA-1 in Escherichia coli CDC-0055 assessed as piperacillin antibacterial activity at 16 ug/ml after 16 to 20 hrs by CLSI-based microbroth dilution method; outline: as §2
Pseudomonas aeruginosa [11] = test: Inhibition of VIM in Pseudomonas aeruginosa CDC-0457 assessed as piperacillin antibacterial activity at 16 ug/ml after 16 to 20 hrs by CLSI-based microbroth dilution method
Klebsiella pneumoniae [12] = test: Inhibition of VIM-27/CTX-M-15/SHV-11/OXA-1 in Klebsiella pneumoniae CDC-0040 assessed as meropenem antibacterial activity at 4 ug/ml after 16 to 20 hrs by CLSI-based microbroth dilution method
[13] = Volume of distribution at steady state in mouse at 10 mg/kg, iv after 1 to 6 hrs by LC-MS/MS analysis; format: ADME, organism-based; conditions: in vivo, read-out: Vdss
Escherichia coli [14] = test: Inhibition of NDM in Escherichia coli CDC-0452 assessed as piperacillin antibacterial activity at 16 ug/ml after 16 to 20 hrs by CLSI-based microbroth dilution method (Rvb > […] ug/ml)
Klebsiella pneumoniae [15] = test: Inhibition of KPC-2/SHV12/TEM-1 in Klebsiella pneumoniae CDC-0361 assessed as meropenem antibacterial activity at 4 ug/ml after 16 to 20 hrs by CLSI-based microbroth dilution method (reference value: […] ug/ml)
[16] = test system: Klebsiella pneumoniae ATCC BAA-1705; test: Inhibition of KPC-2 in Klebsiella pneumoniae ATCC BAA 1705 assessed as meropenem antibacterial activity at 4 ug/ml after 16 to 20 hrs by CLSI-based microbroth dilution method (reference value: […] ug/ml)
[17] = Inhibition of bacterial VIM-2 using nitrocefin as substrate preincubated for 15 mins followed by susbtrate addition and measured after 10 mins by spectrophotometric method; set-up: species or system Bacteria
Outline: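 Purified β-lactamase inhibition. IC50 values are the average of duplicates unless otherwise indicated.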

Acinetobacter baumannii = test: Inhibition of VIM-1/VIM-2/VIM-4/NDM-1 in Acinetobacter baumannii assessed as cefepime antibacterial activity at 4 ug/ml after 16 to 20 hrs by CLSI-based microbroth dilution method; outline: as §1
Pseudomonas aeruginosa [18] = test: Inhibition of VIM in Pseudomonas aeruginosa CDC-0457 assessed as meropenem antibacterial activity at 4 ug/ml after 16 to 20 hrs by CLSI-based microbroth dilution method
Pseudomonas aeruginosa [19] = test: Inhibition of KPC-2/PDC-42 in Pseudomonas aeruginosa CDC-0356 assessed as cefepime antibacterial activity at 8 ug/ml after 16 to 20 hrs by CLSI-based microbroth dilution method (Rvb > […] ug/ml)
[20] = AUC (infinity) in mouse at 10 mg/kg, iv after 1 to 6 hrs by LC-MS/MS analysis; format: ADME, organism-based; set-up: dose 10 mg/kg, time infinity, route intravenous; conditions: in vivo
Klebsiella pneumoniae [21] = test: Inhibition of KPC-2/SHV12/TEM-1 in Klebsiella pneumoniae CDC-0361 assessed as cefepime antibacterial activity at 8 ug/ml after 16 to 20 hrs by CLSI-based microbroth dilution method (reference value: […] ug/ml)
Klebsiella pneumoniae [22] = test: Inhibition of VIM-27/CTX-M-15/SHV-11/OXA-1 in Klebsiella pneumoniae CDC-0040 assessed as piperacillin antibacterial activity at 16 ug/ml after 16 to 20 hrs by CLSI-based microbroth dilution method
Klebsiella pneumoniae [23] = test: Inhibition of KPC-2/SHV12/TEM-1 in Klebsiella pneumoniae CDC-0361 assessed as piperacillin antibacterial activity at 16 ug/ml after 16 to 20 hrs by CLSI-based microbroth dilution method (Rvb > […] ug/ml)
Klebsiella pneumoniae [24] = test: Inhibition of OXA-232/OXA-9/TEM-1A/CTX-M-15/OXA-1 in Klebsiella pneumoniae CDC-0066 assessed as cefepime antibacterial activity at 8 ug/ml after 16 to 20 hrs by CLSI-based microbroth dilution method (Rvb > […] ug/ml)
Escherichia coli [25] = test: Inhibition of NDM in Escherichia coli CDC-0452 assessed as cefepime antibacterial activity after 16 to 20 hrs by CLSI-based microbroth dilution method (reference value: […] ug/ml)
[26] = Inhibition of bacterial CTX-M-15 using cefotaxime as substrate preincubated for 15 mins followed by susbtrate addition and measured after 10 mins by spectrophotometric method; set-up: species or system Bacteria

SMILES	MIC (Escherichia coli [1])	MIC50 (Enterobacter cloacae)	MIC90 (Enterobacter cloacae)	clearance [2]	MIC (Escherichia coli [3])	MIC (Pseudomonas aeruginosa [4])	MIC (Escherichia coli [5])	MIC (Pseudomonas aeruginosa [6])	MIC50 (Pseudomonas aeruginosa [7])	MIC90 (Pseudomonas aeruginosa [7])	IC50 [8]	IC50 [9]	MIC (Escherichia coli [10])	MIC (Pseudomonas aeruginosa [11])	MIC (Klebsiella pneumoniae [12])	Vd [13]	MIC (Escherichia coli [14])	MIC (Klebsiella pneumoniae [15])	MIC [16]	IC50 [17]	further results
NCCN[C@H]1CC[C@H](CC(=O)N[C@H]2Cc3cccc(C(=O)O)c3OB2O)CC1	0.25 µg/mL (≈ 0.642 µM)	1 µg/mL (≈ 2.57 µM)	4 µg/mL (≈ 10.3 µM)	10.3 mL/min/kg	0.25 µg/mL (≈ 0.642 µM)	1 µg/mL (≈ 2.57 µM)	2 µg/mL (≈ 5.14 µM)	0.125 µg/mL (≈ 0.321 µM)	1 µg/mL (≈ 2.57 µM)	4 µg/mL (≈ 10.3 µM)	32 nM	7 nM	16 µg/mL (≈ 41.1 µM)	16 µg/mL (≈ 41.1 µM)	8 µg/mL (≈ 20.6 µM)	0.143 L/kg	2 µg/mL (≈ 5.14 µM)	0.015 µg/mL (≈ 0.0385 µM)	0.015 µg/mL (≈ 0.0385 µM)	20 nM	MIC50 (Acinetobacter baumannii): 1 µg/mL (≈ 2.57 µM); MIC90 (Acinetobacter baumannii): 4 µg/mL (≈ 10.3 µM); MIC (Pseudomonas aeruginosa [18]): > 16 µg/mL; MIC (Pseudomonas aeruginosa [19]): 1 µg/mL (≈ 2.57 µM); AUC(0-inf) [20]: 16200 ng·h/mL; MIC (Klebsiella pneumoniae [21]): 0.015 µg/mL (≈ 0.0385 µM); MIC (Klebsiella pneumoniae [22]): 16 µg/mL (≈ 41.1 µM); MIC (Klebsiella pneumoniae [23]): 1 µg/mL (≈ 2.57 µM); MIC (Klebsiella pneumoniae [24]): 2 µg/mL (≈ 5.14 µM); MIC (Escherichia coli [25]): 0.125 µg/mL (≈ 0.321 µM); IC50 [26]: 10 nM
NC(=O)[C@@H]1CC[C@@H]2CN1C(=O)N2OS(=O)(=O)O [AVIBACTAM]	8 µg/mL (≈ 30.2 µM)	> 32 µg/mL	> 32 µg/mL	20.6 mL/min/kg	8 µg/mL (≈ 30.2 µM)	1 µg/mL (≈ 3.77 µM)	16 µg/mL (≈ 60.3 µM)	> 16 µg/mL	> 32 µg/mL	> 32 µg/mL	16 nM	7 nM	16 µg/mL (≈ 60.3 µM)	> 16 µg/mL	> 16 µg/mL	0.21 L/kg	8 µg/mL (≈ 30.2 µM)	0.015 µg/mL (≈ 0.0566 µM)	0.015 µg/mL (≈ 0.0566 µM)	> 100000 nM	MIC50 (Acinetobacter baumannii): > 32 µg/mL; MIC90 (Acinetobacter baumannii): > 32 µg/mL; MIC (Pseudomonas aeruginosa [18]): > 16 µg/mL; MIC (Pseudomonas aeruginosa [19]): 1 µg/mL (≈ 3.77 µM); AUC(0-inf) [20]: 8080 ng·h/mL; MIC (Klebsiella pneumoniae [21]): 0.0079 µg/mL (≈ 0.0298 µM); MIC (Klebsiella pneumoniae [22]): > 16 µg/mL; MIC (Klebsiella pneumoniae [23]): 2 µg/mL (≈ 7.54 µM); MIC (Klebsiella pneumoniae [24]): 1 µg/mL (≈ 3.77 µM); MIC (Escherichia coli [25]): 8 µg/mL (≈ 30.2 µM); IC50 [26]: 3 nM
